Test results published in ChEMBL document CHEMBL1914457, “Syntheses of phenylpyrazolodiazepin-7-ones as conformationally rigid analogs of aminopyrazole amide scaffold and their antiproliferative effects on cancer cells” (Bioorg Med Chem, 2011).

Experiments:
U-937 = assay: Growth inhibition of human U937 cells after 24 hrs by thiazolyl blue tetrazolium bromide staining-based MTT assay; format: functional; conditions: U-937, 24 h
Method in brief: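 U937 cells kept in RPMI 1640 with 10% FBS, 1% penicillin/streptomycin and 25 mM HEPES at 37 °C, 5% CO2. Seeded at 5 × 10^3 cells/well and incubated 24 h before treatment. Compounds given as a threefold serial dilution over 12 points. Viability read by MTT reduction with thiazolyl blue tetrazolium bromide as absorbance at 570 nm.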

[1] = Growth inhibition of human A375P cells after 24 hrs by MTT assay; format: functional
Method in brief: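 A375P cells grown in DMEM with 10% FBS and 1% penicillin/streptomycin at 37 °C, 5% CO2. Cells lifted with 0.05% trypsin-0.02% EDTA, seeded at 5 × 10^3 cells/well and held 24 h before treatment. Compounds given as a threefold serial dilution over 12 points. Viability read by MTT reduction (CellTiter 96) as absorbance at 590 nm; IC50 fitted from the curve.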

[2] = biological target: T1, Phosphatidylinositol 4,5-bisphosphate 3-kinase catalytic subunit alpha isoform (Homo sapiens, UniProt P42336); assay: Inhibition of PI3Kalpha
T1 sequence (P42336 whole entry, canonical isoform): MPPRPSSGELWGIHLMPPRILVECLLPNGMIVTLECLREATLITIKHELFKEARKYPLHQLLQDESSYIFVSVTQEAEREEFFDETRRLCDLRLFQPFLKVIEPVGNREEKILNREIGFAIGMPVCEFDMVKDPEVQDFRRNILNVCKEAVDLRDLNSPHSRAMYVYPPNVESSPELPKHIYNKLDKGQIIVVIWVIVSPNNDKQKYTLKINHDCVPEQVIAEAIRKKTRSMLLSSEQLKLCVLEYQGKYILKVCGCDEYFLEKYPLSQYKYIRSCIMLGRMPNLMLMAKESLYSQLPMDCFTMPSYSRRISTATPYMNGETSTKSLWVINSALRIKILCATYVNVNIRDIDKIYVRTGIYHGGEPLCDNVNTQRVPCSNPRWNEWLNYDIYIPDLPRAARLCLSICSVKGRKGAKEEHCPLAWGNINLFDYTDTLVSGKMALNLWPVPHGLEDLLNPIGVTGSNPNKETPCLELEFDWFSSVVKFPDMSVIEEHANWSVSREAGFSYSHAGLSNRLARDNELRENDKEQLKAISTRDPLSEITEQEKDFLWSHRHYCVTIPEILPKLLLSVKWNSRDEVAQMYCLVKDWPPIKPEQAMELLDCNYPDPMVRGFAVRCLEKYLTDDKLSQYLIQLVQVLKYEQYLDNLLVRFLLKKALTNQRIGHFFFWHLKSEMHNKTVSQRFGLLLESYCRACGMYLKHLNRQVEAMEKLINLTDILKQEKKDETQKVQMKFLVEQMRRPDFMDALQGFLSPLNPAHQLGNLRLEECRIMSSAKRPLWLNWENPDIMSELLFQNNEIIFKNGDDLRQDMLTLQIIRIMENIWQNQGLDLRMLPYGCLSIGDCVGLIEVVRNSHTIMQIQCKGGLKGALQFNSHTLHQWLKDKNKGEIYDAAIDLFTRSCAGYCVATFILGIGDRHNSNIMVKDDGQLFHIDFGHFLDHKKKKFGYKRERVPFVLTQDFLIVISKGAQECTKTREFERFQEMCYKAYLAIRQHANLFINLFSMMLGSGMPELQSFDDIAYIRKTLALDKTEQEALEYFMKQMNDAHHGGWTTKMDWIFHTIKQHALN

[3] = biological target: T2, RAF proto-oncogene serine/threonine-protein kinase (Homo sapiens, UniProt P04049); assay: Inhibition of human CRAF using [gamma-33P]ATP after 40 mins by scintillation counting
T2 sequence (P04049 whole entry): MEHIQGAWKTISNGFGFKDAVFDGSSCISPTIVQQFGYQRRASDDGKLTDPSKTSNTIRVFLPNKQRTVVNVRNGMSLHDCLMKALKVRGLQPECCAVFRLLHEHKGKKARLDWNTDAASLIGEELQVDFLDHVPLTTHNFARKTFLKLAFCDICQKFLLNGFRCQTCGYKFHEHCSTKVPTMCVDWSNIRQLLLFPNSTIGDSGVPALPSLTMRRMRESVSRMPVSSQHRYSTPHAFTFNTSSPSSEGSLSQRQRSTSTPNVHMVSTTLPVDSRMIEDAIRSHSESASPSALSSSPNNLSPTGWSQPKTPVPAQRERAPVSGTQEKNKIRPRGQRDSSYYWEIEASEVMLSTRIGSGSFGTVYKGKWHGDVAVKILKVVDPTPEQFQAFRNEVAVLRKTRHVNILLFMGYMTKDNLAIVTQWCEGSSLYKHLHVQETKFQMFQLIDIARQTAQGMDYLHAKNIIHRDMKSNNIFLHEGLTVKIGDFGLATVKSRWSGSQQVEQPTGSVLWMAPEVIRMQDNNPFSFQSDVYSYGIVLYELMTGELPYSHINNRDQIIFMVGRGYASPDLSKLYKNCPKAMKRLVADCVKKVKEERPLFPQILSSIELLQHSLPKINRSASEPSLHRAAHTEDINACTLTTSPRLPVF
Method in brief: (§1)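 Human c-Raf (5–10 mU) was run in 25 mM Tris pH 7.5 with 0.02 mM EGTA, 10 mM Mg acetate and 0.66 mg/mL myelin basic protein as substrate. The reaction was started with Mg–[γ-33P]ATP (about 500 cpm/pmol; ATP concentration not stated) and run 40 min at room temperature. It was stopped with 3% phosphoric acid, spotted on P30 filtermat, washed in 75 mM phosphoric acid and methanol, and scintillation counted.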

[4] = biological target: Serine/threonine-protein kinase B-raf (Homo sapiens, UniProt P15056, V600E); assay: Inhibition of BRAF V600E mutant
Serine/threonine-protein kinase B-raf, sequence (P15056 2-766 V600E limits assumed): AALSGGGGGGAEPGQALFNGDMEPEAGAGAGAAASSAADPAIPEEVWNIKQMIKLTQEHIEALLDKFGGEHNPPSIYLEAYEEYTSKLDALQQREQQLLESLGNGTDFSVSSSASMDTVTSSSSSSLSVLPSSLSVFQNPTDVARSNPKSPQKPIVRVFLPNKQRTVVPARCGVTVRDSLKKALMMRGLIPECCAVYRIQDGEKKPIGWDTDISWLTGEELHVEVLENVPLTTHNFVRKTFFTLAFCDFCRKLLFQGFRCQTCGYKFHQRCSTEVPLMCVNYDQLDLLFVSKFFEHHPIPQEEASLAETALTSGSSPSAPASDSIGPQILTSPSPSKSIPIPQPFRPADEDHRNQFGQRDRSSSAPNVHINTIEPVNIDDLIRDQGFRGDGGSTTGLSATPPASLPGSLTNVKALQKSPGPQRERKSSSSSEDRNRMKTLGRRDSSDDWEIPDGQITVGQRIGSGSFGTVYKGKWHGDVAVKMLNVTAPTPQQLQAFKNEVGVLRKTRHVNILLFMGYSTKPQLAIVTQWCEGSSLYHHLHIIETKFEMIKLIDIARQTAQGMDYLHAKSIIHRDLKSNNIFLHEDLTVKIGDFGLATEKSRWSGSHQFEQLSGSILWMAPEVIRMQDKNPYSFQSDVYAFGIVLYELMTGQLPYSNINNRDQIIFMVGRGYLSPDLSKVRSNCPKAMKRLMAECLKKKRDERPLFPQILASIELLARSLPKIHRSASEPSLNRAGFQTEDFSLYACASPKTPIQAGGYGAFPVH

[5] = biological target: Tyrosine-protein kinase ABL1 (Homo sapiens) (UniProt P00519); assay: Inhibition of Abl1 at 10 uM
[6] = biological target: RAC-alpha serine/threonine-protein kinase (Homo sapiens) (UniProt P31749); assay: Inhibition of AKT1 at 10 uM
[7] = biological target: ALK tyrosine kinase receptor (Homo sapiens) (UniProt Q9UM73); assay: Inhibition of Alk at 10 uM
[8] = biological target: Aurora kinase A (Homo sapiens) (UniProt O14965); assay: Inhibition of Aurora-A at 10 uM
[9] = system: Serine/threonine-protein kinase B-raf (Homo sapiens), P15056 [V600E]; assay: Inhibition of BRAF V599E mutant at 10 uM
[10] = biological target: Cyclin-dependent kinase 1/cyclin B1 (Homo sapiens) (UniProt P06493+P14635); assay: Inhibition of CDK1/Cyclin B at 10 uM; format: protein-complex assay
[11] = biological target: Cyclin-dependent kinase 2/cyclin E1 (Homo sapiens) (UniProt P24864+P24941); assay: Inhibition of CDK2/Cyclin E at 10 uM; format: protein-complex assay
[12] = biological target: Mast/stem cell growth factor receptor Kit (Homo sapiens) (UniProt P10721); assay: Inhibition of cKIT at 10 uM
[13] = biological target: Hepatocyte growth factor receptor (Homo sapiens) (UniProt P08581); assay: Inhibition of cMet at 10 uM
[14] = biological target: Proto-oncogene tyrosine-protein kinase Src (Homo sapiens) (UniProt P12931); assay: Inhibition cSRC at 10 uM
Proto-oncogene tyrosine-protein kinase Src (Homo sapiens), sequence (P12931 2-536 limits assumed): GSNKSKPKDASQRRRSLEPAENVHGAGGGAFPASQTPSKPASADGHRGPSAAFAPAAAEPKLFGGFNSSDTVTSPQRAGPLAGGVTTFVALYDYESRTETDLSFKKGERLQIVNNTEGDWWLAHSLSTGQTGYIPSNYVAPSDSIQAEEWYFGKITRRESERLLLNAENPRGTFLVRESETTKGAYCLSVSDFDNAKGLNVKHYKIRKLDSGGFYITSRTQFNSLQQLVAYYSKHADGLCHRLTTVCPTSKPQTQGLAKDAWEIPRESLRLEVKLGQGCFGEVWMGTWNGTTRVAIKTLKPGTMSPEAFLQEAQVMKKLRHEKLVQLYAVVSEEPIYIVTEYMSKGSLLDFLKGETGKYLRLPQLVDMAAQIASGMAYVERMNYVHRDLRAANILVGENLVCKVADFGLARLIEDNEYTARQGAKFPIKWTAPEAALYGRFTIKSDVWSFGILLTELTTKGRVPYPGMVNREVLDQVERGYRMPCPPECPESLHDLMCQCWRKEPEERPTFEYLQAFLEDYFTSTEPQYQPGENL

[15] = biological target: Epidermal growth factor receptor (Homo sapiens) (UniProt P00533); assay: Inhibition EGFR at 10 uM
[16] = biological target: Mitogen-activated protein kinase 1 (Homo sapiens) (UniProt P28482); assay: Inhibition of ERK2 at 10 uM
[17] = biological target: Focal adhesion kinase 1 (Homo sapiens) (UniProt Q05397); assay: Inhibition of FAK at 10 uM
[18] = biological target: Fibroblast growth factor receptor 2 (Homo sapiens) (UniProt P21802); assay: Inhibition of FGFR2 at 10 uM
[19] = biological target: Fibroblast growth factor receptor 3 (Homo sapiens) (UniProt P22607); assay: Inhibition of FGFR3 at 10 uM
Fibroblast growth factor receptor 3 (Homo sapiens), sequence (P22607 23-806 limits assumed): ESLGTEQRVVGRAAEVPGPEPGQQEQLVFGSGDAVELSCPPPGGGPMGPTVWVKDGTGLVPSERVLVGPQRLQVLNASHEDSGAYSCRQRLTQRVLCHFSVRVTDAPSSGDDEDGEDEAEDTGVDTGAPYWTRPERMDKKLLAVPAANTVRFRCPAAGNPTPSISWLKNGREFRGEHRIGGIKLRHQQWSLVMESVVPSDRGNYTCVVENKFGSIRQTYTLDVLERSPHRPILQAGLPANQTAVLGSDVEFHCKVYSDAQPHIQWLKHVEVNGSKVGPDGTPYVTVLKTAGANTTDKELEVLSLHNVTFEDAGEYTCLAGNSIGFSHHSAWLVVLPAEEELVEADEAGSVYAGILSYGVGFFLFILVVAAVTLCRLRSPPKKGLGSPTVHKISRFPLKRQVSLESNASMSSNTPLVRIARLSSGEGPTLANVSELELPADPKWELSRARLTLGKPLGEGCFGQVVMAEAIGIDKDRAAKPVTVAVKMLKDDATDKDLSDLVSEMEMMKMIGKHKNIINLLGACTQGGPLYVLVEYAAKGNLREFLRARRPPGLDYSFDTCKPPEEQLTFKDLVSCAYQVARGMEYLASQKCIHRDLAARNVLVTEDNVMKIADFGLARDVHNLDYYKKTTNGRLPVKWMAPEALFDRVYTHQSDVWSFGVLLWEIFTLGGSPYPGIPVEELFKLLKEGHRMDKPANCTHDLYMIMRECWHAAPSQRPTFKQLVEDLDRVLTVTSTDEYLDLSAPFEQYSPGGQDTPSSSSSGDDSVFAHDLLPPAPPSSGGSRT

[20] = biological target: Receptor-type tyrosine-protein kinase FLT3 (Homo sapiens) (UniProt P36888); assay: Inhibition of FLT3 at 10 uM
Receptor-type tyrosine-protein kinase FLT3 (Homo sapiens), sequence (P36888 whole entry): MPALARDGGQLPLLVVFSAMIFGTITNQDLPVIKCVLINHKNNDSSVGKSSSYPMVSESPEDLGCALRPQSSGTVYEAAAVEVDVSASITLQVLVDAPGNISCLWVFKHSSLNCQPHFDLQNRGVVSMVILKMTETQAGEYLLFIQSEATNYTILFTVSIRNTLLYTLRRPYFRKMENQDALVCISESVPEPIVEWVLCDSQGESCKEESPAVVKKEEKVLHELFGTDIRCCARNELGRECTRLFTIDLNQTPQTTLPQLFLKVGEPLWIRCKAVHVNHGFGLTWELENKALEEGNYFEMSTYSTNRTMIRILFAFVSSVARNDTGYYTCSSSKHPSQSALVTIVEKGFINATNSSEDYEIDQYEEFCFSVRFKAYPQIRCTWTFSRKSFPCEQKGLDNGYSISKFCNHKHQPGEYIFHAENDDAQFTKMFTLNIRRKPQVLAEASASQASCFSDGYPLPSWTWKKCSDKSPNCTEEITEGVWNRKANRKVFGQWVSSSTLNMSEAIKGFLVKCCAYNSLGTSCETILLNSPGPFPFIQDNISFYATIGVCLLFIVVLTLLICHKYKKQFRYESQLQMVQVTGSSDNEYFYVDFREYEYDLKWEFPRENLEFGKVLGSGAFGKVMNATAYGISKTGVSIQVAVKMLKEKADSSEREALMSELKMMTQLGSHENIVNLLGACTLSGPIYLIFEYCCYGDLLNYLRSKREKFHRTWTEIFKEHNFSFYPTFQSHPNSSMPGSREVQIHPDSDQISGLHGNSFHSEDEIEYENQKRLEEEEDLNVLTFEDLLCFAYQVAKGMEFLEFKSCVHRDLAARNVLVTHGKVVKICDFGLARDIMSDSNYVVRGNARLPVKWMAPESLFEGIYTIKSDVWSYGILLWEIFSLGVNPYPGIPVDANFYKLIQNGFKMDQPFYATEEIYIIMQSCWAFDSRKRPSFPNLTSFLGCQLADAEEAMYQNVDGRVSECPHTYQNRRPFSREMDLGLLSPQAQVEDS

[21] = biological target: Macrophage colony-stimulating factor 1 receptor (Homo sapiens) (UniProt P07333); assay: Inhibition of FMS at 10 uM
[22] = biological target: Glycogen synthase kinase-3 beta (Homo sapiens) (UniProt P49841); assay: Inhibition of GSK3-beta at 10 uM
[23] = biological target: Insulin-like growth factor 1 receptor (Homo sapiens) (UniProt P08069); assay: Inhibition of IGF1R at 10 uM
[24] = biological target: Tyrosine-protein kinase JAK3 (Homo sapiens) (UniProt P52333); assay: Inhibition of JAK3 at 10 uM
[25] = biological target: Mitogen-activated protein kinase 8 (Homo sapiens) (UniProt P45983); assay: Inhibition of JNK1 at 10 uM
[26] = biological target: Mitogen-activated protein kinase 10 (Homo sapiens) (UniProt P53779); assay: Inhibition of JNK3 at 10 uM
[27] = biological target: Vascular endothelial growth factor receptor 2 (Homo sapiens) (UniProt P35968); assay: Inhibition of KDR at 10 uM
[28] = biological target: Tyrosine-protein kinase Lck (Homo sapiens) (UniProt P06239); assay: Inhibition of LCK at 10 uM
[29] = biological target: Tyrosine-protein kinase Lyn (Homo sapiens) (UniProt P07948); assay: Inhibition of LYN at 10 uM
[30] = biological target: Dual specificity mitogen-activated protein kinase kinase 1 (Homo sapiens) (UniProt Q02750); assay: Inhibition of MEK1 at 10 uM
[31] = biological target: T3, Serine/threonine-protein kinase mTOR (Homo sapiens, UniProt P42345); assay: Inhibition of MTOR at 10 uM
[32] = biological target: Mitogen-activated protein kinase 14 (Homo sapiens) (UniProt Q16539); assay: Inhibition of p38alpha at 10 uM
[33] = biological target: T1, Phosphatidylinositol 4,5-bisphosphate 3-kinase catalytic subunit alpha isoform; assay: Inhibition of PI3Kalpha at 10 uM
[34] = biological target: Serine/threonine-protein kinase PLK1 (Homo sapiens) (UniProt P53350); assay: Inhibition of PLK1 at 10 uM
[35] = biological target: T2, RAF proto-oncogene serine/threonine-protein kinase; assay: Inhibition of human CRAF using [gamma-33P]ATP at 10 uM after 40 mins by scintillation counting; method in brief: as §1
[36] = biological target: Macrophage-stimulating protein receptor (Homo sapiens) (UniProt Q04912); assay: Inhibition of RON at 10 uM
[37] = biological target: Proto-oncogene tyrosine-protein kinase ROS (Homo sapiens) (UniProt P08922); assay: Inhibition of ROS at 10 uM
[38] = biological target: Tyrosine-protein kinase SYK (Homo sapiens) (UniProt P43405); assay: Inhibition of SYK at 10 uM
[39] = biological target: BDNF/NT-3 growth factors receptor (Homo sapiens) (UniProt Q16620); assay: Inhibition of TRKB at 10 uM
[40] = biological target: T3, Serine/threonine-protein kinase mTOR; assay: Inhibition of MTOR

`O=C1CC(c2cccc(NC(=O)c3ccc(N4CCOCC4)c(C(F)(F)F)c3)c2)=Nc2cnn(Cc3ccccc3)c2N1` showed a GI50 (U-937) of 1.75 µM and a GI50 [1] of 2.91 µM.

For `Cc1cn(-c2cc(C(=O)Nc3ccc(C4=Nc5cnn(Cc6ccccc6)c5NC(=O)C4)cc3)cc(C(F)(F)F)c2)cn1`, the GI50 (U-937) was > 30 µM and the GI50 [1] was > 30 µM.

In the case of `O=C1CC(c2cccc(NC(=O)c3ccc(Cl)c(C(F)(F)F)c3)c2)=Nc2cnn(Cc3ccccc3)c2N1`, the IC50 [2] is reported as 2.15 µM, the IC50 [3] is reported as 0.961 µM and the IC50 ([4]; read-out: IC50) is reported as 0.655 µM. It also gave a GI50 (U-937) of 0.06 µM, a GI50 [1] of 0.43 µM and an inhibition [5] of 0%. For the same compound, the inhibition [6] was 0%, the inhibition [7] was 0% and the inhibition [8] was 6.5%. For the same compound, the inhibition [9] was 85.6%, the inhibition [10] was 7% and the inhibition [11] was 0.9%. For the same compound, the inhibition [12] was 3.6%, the inhibition [13] was 1.3% and the inhibition [14] was 4.3%. The inhibition [15] was 1.6%, the inhibition [16] was 0% and the inhibition [17] was 0%. The inhibition [18] was 0%, the inhibition [19] was 0% and the inhibition [20] was 19.3%. It also gave an inhibition [21] of 0.5%, an inhibition [22] of 17.8% and an inhibition [23] of 1.9%. It also gave an inhibition [24] of 0%, an inhibition [25] of 0% and an inhibition [26] of 0%. The inhibition [27] was 0%, the inhibition [28] was 5.6% and the inhibition [29] was 4.6%. It also gave an inhibition [30] of 0%, an inhibition [31] of 0% and an inhibition [32] of 0%. For the same compound, the inhibition [33] was 75.2%, the inhibition [34] was 0% and the inhibition [35] was 92.9%. For the same compound, the inhibition [36] was 4.4%, the inhibition [37] was 0% and the inhibition [38] was 0%. The inhibition [39] was 0.2%.

For `O=C1CC(c2cccc(NC(=O)Nc3ccc(Cl)c(C(F)(F)F)c3)c2)=Nc2cnn(Cc3ccccc3)c2N1`, the IC50 [3] was 0.668 µM, the IC50 [4] was “Not Active” and the GI50 (U-937) was 7.31 µM. It also gave a GI50 [1] of 4.45 µM.

In the case of `Cc1cn(-c2cc(C(=O)Nc3cccc(C4=Nc5cnn(Cc6ccccc6)c5NC(=O)C4)c3)cc(C(F)(F)F)c2)cn1`, the GI50 (U-937) is reported as > 30 µM and the GI50 [1] is reported as > 30 µM.

Work on `CNC(=O)c1cc(Oc2ccc(NC(=O)Nc3ccc(Cl)c(C(F)(F)F)c3)cc2)ccn1` [SORAFENIB] yielded a GI50 (U-937) of 2.85 µM and a GI50 [1] of 5.58 µM.

With `COc1ccc(Cn2ncc3c2NC(=O)CC(c2cccc(NC(=O)Nc4cccc(C(F)(F)F)c4)c2)=N3)cc1` the GI50 (U-937) was 0.28 µM and the GI50 [1] was 0.25 µM.

In the case of `COc1ccc(Cn2ncc3c2NC(=O)CC(c2cccc(NC(=O)Nc4cccc(Cl)c4)c2)=N3)cc1`, the GI50 (U-937) is reported as 0.63 µM and the GI50 [1] is reported as 0.91 µM.

In the case of `Cc1cn(-c2cc(NC(=O)Nc3ccc(C4=Nc5cnn(Cc6ccccc6)c5NC(=O)C4)cc3)cc(C(F)(F)F)c2)cn1`, the GI50 (U-937) is reported as > 30 µM and the GI50 [1] is reported as > 30 µM.

Work on `COc1ccc(Cn2ncc3c2NC(=O)CC(c2cccc(NC(=O)Nc4ccc(C(F)(F)F)cc4)c2)=N3)cc1` yielded a GI50 (U-937) of 0.11 µM and a GI50 [1] of 0.77 µM.

Work on `COc1ccc(Cn2ncc3c2NC(=O)CC(c2cccc(NC(=O)Nc4cc(Cl)cc(Cl)c4)c2)=N3)cc1` yielded a GI50 (U-937) of 6.48 µM and a GI50 [1] of 0.78 µM.

Compound `COc1ccc(Cn2ncc3c2NC(=O)CC(c2ccc(NC(=O)Nc4ccc(Cl)c(C(F)(F)F)c4)cc2)=N3)cc1` has a GI50 (U-937) of 7.29 µM and a GI50 [1] of 3.93 µM.

With `COc1ccc(Cn2ncc3c2NC(=O)CC(c2cccc(NC(=O)Nc4ccc(Cl)c(Cl)c4)c2)=N3)cc1` the GI50 (U-937) was 14.9 µM and the GI50 [1] was 3.86 µM.

`COc1ccc(Cn2ncc3c2NC(=O)CC(c2cccc(NC(=O)Nc4ccc(Cl)cc4)c2)=N3)cc1` gave a GI50 (U-937) of 0.58 µM and a GI50 [1] of 0.64 µM.

In the case of `O=C1CC(c2cccc(NC(=O)Nc3ccc(Cl)c(Cl)c3)c2)=Nc2cn[nH]c2N1`, the GI50 (U-937) is reported as > 30 µM and the GI50 [1] is reported as > 30 µM.

Work on `O=C1CC(c2ccc(NC(=O)c3ccc(N4CCOCC4)c(C(F)(F)F)c3)cc2)=Nc2cnn(Cc3ccccc3)c2N1` yielded a GI50 (U-937) of 0.21 µM and a GI50 [1] of 16.4 µM.

With `O=C1CC(c2cccc(NC(=O)c3cc(N4CCOCC4)cc(C(F)(F)F)c3)c2)=Nc2cnn(Cc3ccccc3)c2N1` the GI50 (U-937) was > 30 µM and the GI50 [1] was > 30 µM.

In the case of `O=C1CC(c2ccc(NC(=O)c3ccc(Cl)c(C(F)(F)F)c3)cc2)=Nc2cnn(Cc3ccccc3)c2N1`, the GI50 (U-937) is reported as 0.06 µM and the GI50 [1] is reported as 13.1 µM.

With `O=C1CC(c2ccc(NC(=O)Nc3ccc(Cl)c(C(F)(F)F)c3)cc2)=Nc2cn[nH]c2N1` the GI50 (U-937) was > 30 µM and the GI50 [1] was > 30 µM.

For `O=C1CC(c2cccc(NC(=O)Nc3ccc(Cl)cc3)c2)=Nc2cn[nH]c2N1`, the GI50 (U-937) was > 30 µM and the GI50 [1] was > 30 µM.

With `COc1ccc(Cn2ncc3c2NC(=O)CC(c2cccc(NC(=O)Nc4cc(N5CCOCC5)cc(C(F)(F)F)c4)c2)=N3)cc1` the GI50 (U-937) was > 30 µM and the GI50 [1] was 3.32 µM.

For `O=c1cc(N2CCOCC2)oc2c(-c3ccccc3)cccc12` [LY-294002], the IC50 [40] was 6.8 µM.

In the case of `O=C1CC(c2ccc(NC(=O)Nc3ccc(Cl)c(C(F)(F)F)c3)cc2)=Nc2cnn(Cc3ccccc3)c2N1`, the GI50 (U-937) is reported as 8.68 µM and the GI50 [1] is reported as 1.19 µM.

`O=C1CC(c2ccc(NC(=O)Nc3cccc(Cl)c3)cc2)=Nc2cnn(Cc3ccccc3)c2N1` gave a GI50 (U-937) of 0.67 µM and a GI50 [1] of 2.07 µM.
